Our source for the IC50 values is ChEMBL document CHEMBL1149120, “Discovery of potent inhibitors of dihydroneopterin aldolase using CrystaLEAD high-throughput X-ray crystallographic screening and structure-directed lead optimization” (J Med Chem, 2004).

The structures appear in SMILES notation.

A short description of the assay: Inhibition of Staphylococcus aureus 7,8-dihydroneopterin aldolase. The procedure, abridged:
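DHNA expressed in E. coli BL21(DE3) and purified by DEAE, Q-Sepharose and S300 chromatography; 50 nM enzyme with 4 µM 7,8-dihydroneopterin in 20 mM HEPES pH 7.4, 150 mM NaCl, ambient temperature (~29 °C). IC50 is the concentration halving the initial rate.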
On to `Cn1c(N)nc(-c2ccccc2)c(Br)c1=O`, for which the midpoint of inhibition, the IC50, lay at 38000 nM.
`Nc1nc(O)c2nn(-c3cccc(C(=O)NCC4(O)CCCCC4)c3)nc2n1` showed an IC50 of 740 nM.
In turn, `Nc1nc(O)c2nn(-c3cccc(C(=O)NCc4cc(C(F)(F)F)cc(C(F)(F)F)c4)c3)nc2n1` came in with an IC50 of 1000 nM.
As for `Nc1nc(O)c2nn(-c3cccc(C(=O)NCc4ccc5c(c4)CCO5)c3)nc2n1`, the figure is 550 nM; as for `Nc1nc(O)c2nn(-c3cccc(C(=O)NCc4ccc(Oc5ccccc5)cc4)c3)nc2n1`, 22000 nM; as for `Nc1nc(O)c2nn(-c3cccc(C(=O)NC[C@@H]4CCCCC[C@H]4O)c3)nc2n1`, 350 nM.
`Cc1nc(N)nc(O)c1N(Cc1ccc(Cl)c(Cl)c1)N=O` displayed an IC50 of 1300 nM.
The compound `Nc1nc(O)c2cc(N(C=O)Cc3ccc(Cl)c(Cl)c3)ccc2n1` displayed an IC50 of 600 nM.
`Nc1nc(O)c2nn(-c3cccc(C(=O)NCCCCO)c3)nc2n1` came in with an IC50 of 2000 nM.
On to `CCC(CO)(CO)CNC(=O)c1cccc(-n2nc3nc(N)nc(O)c3n2)c1`, for which the IC50 is 950 nM.
For the compound `Nc1nc(O)c2nn(-c3cccc(C(=O)NCCCO)c3)nc2n1`, the midpoint of inhibition, the IC50, lay at 2300 nM.
As to `NC1=NC(=O)C2N=C(S)N=C2N1` (configuration not stated), the IC50 was found to be 1000 nM.
On to `Nc1nc(O)c2nn(-c3cccc(C(=O)NCc4ccc5c(c4)OCO5)c3)nc2n1`, for which half-maximal inhibition (IC50) required 310 nM.
`Nc1nc(O)c2nn(-c3cccc(C(=O)NC[C@H]4CCCC[C@@H]4O)c3)nc2n1` displayed an IC50 of 320 nM.
In the case of `Nc1nc(O)c2nn(-c3cccc(C(=O)NCc4ccc(-c5ccccc5)cc4)c3)nc2n1`, the midpoint of inhibition, the IC50, lay at 25000 nM.
With `CC(C)(CO)CNC(=O)c1cccc(-n2nc3nc(N)nc(O)c3n2)c1`, the IC50 amounted to 730 nM.
`Nc1nc(O)c2nn(-c3cccc(C(=O)NC[C@H]4CCCC[C@H]4O)c3)nc2n1`: the IC50 was 410 nM.

As usually defined, the IC50 is the concentration that gives 50% inhibition. Low values mean inhibition by little substance, high ones a need for much substance.
